The target in data set [1] is Mu-type opioid receptor (Mus musculus, UniProt P42866). Briefly: Displacement of [3H]DAMGO from mu opioid receptor in mouse whole brain […] membrane. It counts as tissue-based. The method, boiled down: (§1)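 Competitive binding run in duplicate. MOR used [3H]DAMGO and DOR used [3H]DPDPE, both on mouse whole-brain membranes without cerebellum. KOR used [3H]U-69,593 on guinea pig cerebellum membranes.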

Data set [2] deals with Delta-type opioid receptor (Mus musculus, UniProt P32300). The data set can be described thus: Displacement of [3H]DPDPE from delta opioid receptor in mouse whole brain […] membrane. In kind it is tissue-based. The method, boiled down: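 Competitive binding run in duplicate. MOR used [3H]DAMGO and DOR used [3H]DPDPE, both on mouse whole-brain membranes without cerebellum.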
Chain of Delta-type opioid receptor (Mus musculus, UniProt P32300) (P32300 whole entry): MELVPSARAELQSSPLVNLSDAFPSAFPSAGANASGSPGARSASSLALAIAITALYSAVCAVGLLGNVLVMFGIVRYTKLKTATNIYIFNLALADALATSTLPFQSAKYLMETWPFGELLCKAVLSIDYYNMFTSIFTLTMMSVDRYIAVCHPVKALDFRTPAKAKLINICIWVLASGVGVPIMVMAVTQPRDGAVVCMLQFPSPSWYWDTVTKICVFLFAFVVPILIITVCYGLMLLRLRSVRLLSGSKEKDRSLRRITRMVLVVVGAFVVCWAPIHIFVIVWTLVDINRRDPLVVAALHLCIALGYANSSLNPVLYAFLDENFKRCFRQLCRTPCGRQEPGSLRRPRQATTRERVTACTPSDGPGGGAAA

In data set [3] the target is Kappa-type opioid receptor (Cavia porcellus, UniProt P41144). Briefly: Displacement of [3H]U69593 from kappa opioid receptor in guinea pig cerebellum membrane. The method, boiled down: as §1
Chain of Kappa-type opioid receptor (Cavia porcellus, UniProt P41144) (P41144 whole entry): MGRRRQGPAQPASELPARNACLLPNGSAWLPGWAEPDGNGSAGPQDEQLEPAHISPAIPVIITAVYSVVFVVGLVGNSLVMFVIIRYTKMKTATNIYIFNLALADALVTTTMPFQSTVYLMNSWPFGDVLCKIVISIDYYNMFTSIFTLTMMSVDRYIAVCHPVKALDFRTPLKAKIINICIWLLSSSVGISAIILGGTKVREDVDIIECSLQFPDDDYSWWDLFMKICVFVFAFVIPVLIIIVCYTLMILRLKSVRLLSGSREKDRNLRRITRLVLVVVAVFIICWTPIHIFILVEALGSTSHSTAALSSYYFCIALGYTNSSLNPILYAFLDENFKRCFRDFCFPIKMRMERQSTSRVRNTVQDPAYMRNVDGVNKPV
For data set [4], the species on record is Mus musculus. The data set can be described thus: Selectivity ratio of Ki for mouse mu opioid receptor to Ki for mouse delta opioid receptor.
The nature of data set [5]: Selectivity ratio of Ki for guinea pig kappa opioid receptor to Ki for mouse delta opioid receptor.
Data set [6] concerns the target T1, Mu-type opioid receptor (Homo sapiens, UniProt P35372). Briefly: Agonist activity at human mu opioid receptor expressed in CHO cells assessed as [35S]-GTP[gammaS] binding. In kind it is cell-based. Summed up:
(§2)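 Human MOR, DOR or KOR expressed in CHO cells; [35S]GTPγS binding run in duplicate. Emax is the % of the response to DAMDO for MOR, SNC80 for DOR and U-69,593 for KOR.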

The target of data set [7] is T1, Mu-type opioid receptor. The data set can be described thus: Agonist activity at human mu opioid receptor expressed in CHO cells assessed as [35S]-GTP[gammaS] binding relative to DAMDO. It counts as cell-based. Summed up:
as §2

Data set [8] has as its target T2, Delta-type opioid receptor (Homo sapiens, UniProt P41143). Briefly: Agonist activity at human delta opioid receptor expressed in CHO cells assessed as [35S]-GTP[gammaS] binding. In kind it is functional, cell-based. The method, boiled down:
as §2

The target of data set [9] is T2, Delta-type opioid receptor. The data set can be described thus: Agonist activity at human delta opioid receptor expressed in CHO cells assessed as [35S]-GTP[gammaS] binding relative to SNC80. It counts as functional, cell-based. The method, boiled down: as §2
In data set [10] the target is T3, Kappa-type opioid receptor (Homo sapiens, UniProt P41145). The data set can be described thus: Agonist activity at human kappa opioid receptor expressed in CHO cells assessed as [35S]-GTP[gammaS] binding. In kind it is functional, cell-based. Summed up: as §2
T3 sequence (P41145 whole entry): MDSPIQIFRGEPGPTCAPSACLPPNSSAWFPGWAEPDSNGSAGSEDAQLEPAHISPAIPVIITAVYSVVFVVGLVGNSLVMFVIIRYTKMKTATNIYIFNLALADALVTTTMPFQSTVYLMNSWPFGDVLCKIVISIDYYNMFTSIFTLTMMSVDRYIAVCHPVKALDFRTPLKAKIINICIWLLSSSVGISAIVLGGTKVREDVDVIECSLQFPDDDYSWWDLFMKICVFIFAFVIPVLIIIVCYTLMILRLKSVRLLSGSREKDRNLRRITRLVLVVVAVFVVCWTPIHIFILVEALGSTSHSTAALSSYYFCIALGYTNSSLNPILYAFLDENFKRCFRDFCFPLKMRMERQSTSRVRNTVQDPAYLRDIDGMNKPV
Data set [11] has as its target T3, Kappa-type opioid receptor. The data set can be described thus: Agonist activity at human kappa opioid receptor expressed in CHO cells assessed as [35S]-GTP[gammaS] binding relative to U69593. In kind it is functional, cell-based. Summed up: as §2
Data set [12] concerns the target T1, Mu-type opioid receptor. The data set can be described thus: Agonist activity at human mu opioid receptor expressed in HEK293 cells by CellKey method. It counts as cell-based. The method, boiled down:
(§3)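 Label-free CellKey impedance biosensor readout of receptor activity in HEK293 cells expressing human MOR, DOR or KOR, run in duplicate.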

Data set [13] addresses T1, Mu-type opioid receptor. Briefly: Agonist activity at human mu opioid receptor expressed in HEK293 cells by CellKey method relative to DAMDO. It counts as cell-based.
The target in data set [14] is T2, Delta-type opioid receptor. The data set can be described thus: Agonist activity at human delta opioid receptor expressed in HEK293 cells by CellKey method. In kind it is cell-based. The method, boiled down: (§4)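 Label-free CellKey impedance biosensor readout of receptor activity in HEK293 cells expressing human MOR, DOR or KOR, run in duplicate. Emax is the % of the response to DAMGO for MOR, SNC80 for DOR and (−)-U-50,488H for KOR.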

The target of data set [15] is T2, Delta-type opioid receptor. Briefly: Agonist activity at human delta opioid receptor expressed in HEK293 cells by CellKey method relative to SNC80. In kind it is cell-based. The method, boiled down:
as §4

The target of data set [16] is T3, Kappa-type opioid receptor. The data set can be described thus: Agonist activity at human kappa opioid receptor expressed in HEK293 cells by CellKey method. In kind it is cell-based. Summed up: as §3
In data set [17] the target is T3, Kappa-type opioid receptor. Briefly: Agonist activity at human kappa opioid receptor expressed in HEK293 cells by CellKey method relative to (-)U50488H. It counts as cell-based. The method, boiled down: as §4
The subject of data set [18] is Mus musculus. Briefly: Analgesic activity in sc dosed mouse assessed as inhibition of acetic acid-induced writhing treated after 15 mins of acetic acid-challenge. It counts as functional. Summed up:
(§5)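 Mice dosed subcutaneously, then scored in the acetic acid writhing test and watched for convulsive behaviour. […] taken from the dose–response. Antagonist reversal tested with NTI, β-FNA or nor-BNI. Groups compared against saline-treated mice by one-way ANOVA with Bonferroni's test.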

The subject of data set [19] is Mus musculus. The data set can be described thus: Toxicity in mouse assessed as induction of convulsion at 1 to 10 mg/kg, sc. In kind it is organism-based. Further details: dose 1-10 mg/kg, route subcutaneous. The settings on record: in vivo. Summed up: as §5

T2 sequence (P41143 whole entry): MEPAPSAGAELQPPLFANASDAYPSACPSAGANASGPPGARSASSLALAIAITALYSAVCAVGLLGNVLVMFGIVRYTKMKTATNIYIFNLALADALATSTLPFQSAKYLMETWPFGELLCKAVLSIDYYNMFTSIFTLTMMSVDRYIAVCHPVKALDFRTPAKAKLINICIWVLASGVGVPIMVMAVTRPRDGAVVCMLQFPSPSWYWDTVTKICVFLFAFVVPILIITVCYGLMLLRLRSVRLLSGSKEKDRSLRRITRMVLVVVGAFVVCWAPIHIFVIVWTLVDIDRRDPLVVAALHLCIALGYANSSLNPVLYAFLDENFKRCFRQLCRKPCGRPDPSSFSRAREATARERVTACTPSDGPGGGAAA
T1 sequence (P35372 whole entry): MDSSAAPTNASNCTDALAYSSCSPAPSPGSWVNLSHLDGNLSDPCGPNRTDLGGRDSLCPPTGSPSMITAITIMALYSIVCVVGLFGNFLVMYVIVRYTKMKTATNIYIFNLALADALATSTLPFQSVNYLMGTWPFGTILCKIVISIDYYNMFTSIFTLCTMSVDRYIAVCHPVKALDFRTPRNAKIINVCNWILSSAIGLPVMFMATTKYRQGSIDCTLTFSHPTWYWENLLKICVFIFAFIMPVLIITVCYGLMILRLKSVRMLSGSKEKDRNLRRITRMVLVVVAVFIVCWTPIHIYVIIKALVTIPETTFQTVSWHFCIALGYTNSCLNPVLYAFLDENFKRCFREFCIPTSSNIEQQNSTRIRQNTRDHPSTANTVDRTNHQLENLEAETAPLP
Chain of Mu-type opioid receptor (Mus musculus, UniProt P42866) (P42866 whole entry): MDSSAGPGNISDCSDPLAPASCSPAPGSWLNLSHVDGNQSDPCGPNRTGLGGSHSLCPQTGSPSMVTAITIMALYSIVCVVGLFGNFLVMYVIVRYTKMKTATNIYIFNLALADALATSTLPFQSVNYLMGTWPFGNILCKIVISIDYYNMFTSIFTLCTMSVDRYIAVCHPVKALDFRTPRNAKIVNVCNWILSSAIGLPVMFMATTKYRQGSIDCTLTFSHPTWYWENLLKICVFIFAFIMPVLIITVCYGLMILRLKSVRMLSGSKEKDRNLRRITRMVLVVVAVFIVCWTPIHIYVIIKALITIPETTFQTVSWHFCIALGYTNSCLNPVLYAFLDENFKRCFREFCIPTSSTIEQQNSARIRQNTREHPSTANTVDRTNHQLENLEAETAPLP

Regarding `O=C1[C@H]2O[C@@]34CC[C@@]5(OCOc6c(O)ccc7c6[C@@]3(CCN(CC3CC3)[C@@H]4C7)[C@H]25)N1Cc1ccccc1`, the Ki at Mu-type opioid receptor [1] is 3.14 nM; in [2], 0.313 nM; in data set [3] it was 5.14 nM. In addition, the results for the Ratio Ki (in the data set listed under Mus musculus [4]; in [5]) were 10 and 16.4, respectively. Moreover, the EC50 stood at 2.8 nM on Mu-type opioid receptor [6]; 1.1 nM in [8]; 80.5 nM in data set [10]; 1.8 nM at Mu-type opioid receptor [12]; 1.54 nM in data set [14]; 39.8 nM in data set [16]. Moreover, the Emax stood at 13.7% at Mu-type opioid receptor [7]; 92.8% in data set [9]; 69.1% in data set [11]; 9.6% on Mu-type opioid receptor [13]; 88.7% in [15]; 50.5% in [17].
Consider `O=C1[C@H]2O[C@@]34CC[C@@]5(OCOc6c(O)ccc7c6[C@@]3(CCN(CCc3ccccc3)[C@@H]4C7)[C@H]25)N1Cc1ccccc1`, for which the Ki on Mu-type opioid receptor [1] was found to be 45.9 nM; in [2] it was 2.59 nM; in data set [3], 588 nM. In addition, the Ratio Ki is 17.7 in the data set filed under Mus musculus [4] and 227 in data set [5]. The EC50 is 2.3 nM on Mu-type opioid receptor [6]; 9.2 nM in data set [8]; 639 nM at Mu-type opioid receptor [12]; 20.5 nM in data set [14]; 12500 nM in [16]. Besides, the Emax on Mu-type opioid receptor [7] is 83%; in data set [9], 115%; on Mu-type opioid receptor [13], 40.2%; in data set [15] it was 108%; in data set [17], 22.6%.
Regarding `O=C1[C@H]2O[C@@]34CC[C@@]5(OCOc6c(O)ccc7c6[C@@]3(CCN(CC3CC3)[C@@H]4C7)[C@H]25)N1CCc1ccccc1`, the results for the Ki (on Mu-type opioid receptor [1]; in [2]; in [3]) were 1.75 nM, 1.16 nM and 1.94 nM, respectively. Also, the Ratio Ki turned out to be 1.5 in the data set listed under Mus musculus [4] and 1.7 in data set [5]. Moreover, the half-maximal effective concentration (EC50) on Mu-type opioid receptor [6] amounted to 2.1 nM; in data set [8], 0.41 nM; in data set [10], 3.9 nM; at Mu-type opioid receptor [12], 5.2 nM; in [14], 0.62 nM; in [16] it was 2.4 nM. For the same molecule, the Emax at Mu-type opioid receptor [7] is 19.7%; in [9], 103%; in data set [11], 51.2%; at Mu-type opioid receptor [13] it was 4.8%; in data set [15], 90.6%; in data set [17] it was 75.8%.
In the case of `C=CCN1CC[C@@]23c4c5ccc(O)c4OCO[C@]46CC[C@@]2(O[C@H](C(=O)N4Cc2ccccc2)[C@H]63)[C@H]1C5`, the Ki stood at 68.4 nM on Mu-type opioid receptor [1], 1.23 nM in [2] and 56.6 nM in data set [3]. Moreover, the values for the Ratio Ki (in the data set filed under Mus musculus [4]; in data set [5]) were 55.8 and 46.2, respectively. Also, the EC50 on Mu-type opioid receptor [6] turned out to be 2.7 nM; in data set [8], 6.5 nM; in [10], 231 nM; on Mu-type opioid receptor [12], 5.1 nM; in data set [14], 2 nM. For the same molecule, the Emax came out at 5.4% at Mu-type opioid receptor [7]; 94.6% in data set [9]; 74% in data set [11]; 11.3% at Mu-type opioid receptor [13]; 77.2% in data set [15].
For the molecule `O=C1[C@H]2O[C@@]34CC[C@@]5(OCOc6c(O)ccc7c6[C@@]3(CCN(CC3CC3)[C@@H]4C7)[C@H]25)N1c1ccccc1`, the Ki on Mu-type opioid receptor [1] was determined as 4.61 nM; in data set [2], 0.534 nM; in [3], 1.69 nM. Further, the Ratio Ki in the data set filed under Mus musculus [4] was determined as 8.6; in data set [5], 3.2. In addition, the EC50 at Mu-type opioid receptor [6] is 9 nM; in data set [8], 0.98 nM; in data set [10] it was 6.5 nM; at Mu-type opioid receptor [12], 1.2 nM; in [14], 0.39 nM; in data set [16], 1.2 nM. Further, the Emax turned out to be 25.6% at Mu-type opioid receptor [7]; 118% in [9]; 42.9% in [11]; 8.8% at Mu-type opioid receptor [13]; 123% in data set [15]; 80.4% in data set [17].
Turning to `CC(C)CN1CC[C@@]23c4c5ccc(O)c4OCO[C@]46CC[C@@]2(O[C@H](C(=O)N4Cc2ccccc2)[C@H]63)[C@H]1C5`, the Ki on Mu-type opioid receptor [1] was found to be 186 nM; in [2], 7 nM; in data set [3] it was 119 nM. The Ratio Ki amounted to 26.6 in the data set listed under Mus musculus [4] and 17 in [5]. For the same molecule, the EC50 on Mu-type opioid receptor [6] came out at 223 nM; in data set [8], 15.6 nM; in data set [10], 760 nM; at Mu-type opioid receptor [12] it was 400 nM; in data set [14], 140 nM; in [16], 333 nM. Besides, the Emax worked out at 8.4% at Mu-type opioid receptor [7]; 96.4% in data set [9]; 65.6% in data set [11]; 12.2% at Mu-type opioid receptor [13]; 130% in [15]; 57.9% in data set [17].
On to `C=CCN1C[C@H](C)N([C@H](c2ccc(C(=O)N(CC)CC)cc2)c2cccc(OC)c2)C[C@H]1C` [SNC-80], for which the figures for the Ki (on Mu-type opioid receptor [1]; in data set [3]) were 695 nM and more than 1000 nM, respectively. The results for the Emax (at Mu-type opioid receptor [13]; in data set [17]) were 6.8% and 5.9%, respectively.
For `COc1ccc2c(c1O)[C@]13CCN(CC4CC4)[C@H](C2)[C@]12CC[C@]1(O)[C@H]3[C@H](O2)C(=O)N1Cc1ccccc1`, the Ki on Mu-type opioid receptor [1] stood at 47.7 nM; in data set [2] it was 175 nM; in data set [3] it was 248 nM. For the same molecule, the Ratio Ki in the data set listed under Mus musculus [4] worked out at 0.27; in [5] it was 1.4.
With `CN1CC[C@@]23c4c5ccc(O)c4OCO[C@]46CC[C@@]2(O[C@H](C(=O)N4Cc2ccccc2)[C@H]63)[C@H]1C5`, the Ki came to 23.3 nM at Mu-type opioid receptor [1], 1.94 nM in data set [2] and 200 nM in [3]. Moreover, the Ratio Ki in the data set listed under Mus musculus [4] was 12; in data set [5], 103. Moreover, the EC50 was 113 nM on Mu-type opioid receptor [6]; 11 nM in data set [8]; 478 nM in [10]; 1350 nM on Mu-type opioid receptor [12]; 141 nM in data set [14]; 307 nM in data set [16]. The Emax at Mu-type opioid receptor [7] is 110%; in [9], 112%; in data set [11], 83.6%; on Mu-type opioid receptor [13], 36.1%; in data set [15] it was 138%; in data set [17] it was 79.2%. In the data set on Mus musculus [18], the inhibition result is “Dose-dependent effect”. Further, the ED50 in the data set with Mus musculus [18] (0.25 h) amounted to 5.26 mg/kg. For the same molecule, in the data set on Mus musculus [19], the Activity result is “Non-toxic”.

The values are drawn from ChEMBL document CHEMBL3259551, “Novel delta opioid receptor agonists with oxazatricyclodecane structure” (ACS Med Chem Lett, 2014).
